From ChEMBL document CHEMBL2163344, “Immunomodulatory properties of novel nucleotide oligomerization domain 2 (nod2) agonistic desmuramyldipeptides” (J Med Chem, 2012)
The source made the active and inactive calls. No cut-off for these calls is given here.

Columns and labels:
[1] = molecular target: T1, Toll-like receptor 7 (Homo sapiens) (UniProt Q9NYK1); test: Agonist activity at human TLR7 expressed in Ramos blue cells assessed as stimulation of NF-kB/AP-1 activity at 20 uM incubated for 18 hrs using quanti blue assay based SEAP reporter gene assay; type: functional, cell-based
T1 sequence (whole entry): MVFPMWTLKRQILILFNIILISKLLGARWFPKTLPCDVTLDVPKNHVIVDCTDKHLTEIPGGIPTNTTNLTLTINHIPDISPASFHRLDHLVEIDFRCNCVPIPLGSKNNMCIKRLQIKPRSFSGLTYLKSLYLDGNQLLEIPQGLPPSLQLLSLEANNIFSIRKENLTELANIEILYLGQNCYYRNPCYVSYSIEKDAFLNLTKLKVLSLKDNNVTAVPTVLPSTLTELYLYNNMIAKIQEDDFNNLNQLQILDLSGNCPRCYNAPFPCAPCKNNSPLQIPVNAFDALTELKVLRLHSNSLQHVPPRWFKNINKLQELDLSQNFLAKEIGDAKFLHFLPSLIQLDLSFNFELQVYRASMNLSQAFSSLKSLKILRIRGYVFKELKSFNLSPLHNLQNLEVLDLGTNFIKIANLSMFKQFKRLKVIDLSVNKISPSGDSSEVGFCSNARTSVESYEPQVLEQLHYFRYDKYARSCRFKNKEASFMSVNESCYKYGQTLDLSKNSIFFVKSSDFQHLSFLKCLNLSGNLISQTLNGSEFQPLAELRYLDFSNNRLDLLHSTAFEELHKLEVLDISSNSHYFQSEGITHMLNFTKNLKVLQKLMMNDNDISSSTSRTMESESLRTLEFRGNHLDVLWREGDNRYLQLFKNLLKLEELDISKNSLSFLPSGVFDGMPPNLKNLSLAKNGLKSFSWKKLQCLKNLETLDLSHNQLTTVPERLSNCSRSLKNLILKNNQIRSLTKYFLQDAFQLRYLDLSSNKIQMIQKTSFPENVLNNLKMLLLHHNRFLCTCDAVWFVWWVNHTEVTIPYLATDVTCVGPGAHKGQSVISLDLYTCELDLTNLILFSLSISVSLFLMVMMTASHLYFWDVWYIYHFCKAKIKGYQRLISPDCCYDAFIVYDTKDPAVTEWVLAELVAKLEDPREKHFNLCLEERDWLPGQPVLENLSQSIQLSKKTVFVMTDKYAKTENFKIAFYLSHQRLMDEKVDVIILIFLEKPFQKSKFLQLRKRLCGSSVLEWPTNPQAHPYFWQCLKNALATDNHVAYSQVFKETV
Procedure, shortened: (§1)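 Ramos-Blue control cells (TLR3/7/9 and Nod1, no Nod2; stable NF-κB/AP-1-inducible SEAP reporter) at 1 × 10^6 cells/mL, exposed 18 h to 20 μM compound. SEAP in supernatant read with QUANTI-Blue reagent (3 h, 37 °C), absorbance 640 nm; activity compared with untreated cells.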

[2] = molecular target: Nucleotide-binding oligomerization domain-containing protein 2 (Homo sapiens) (UniProt Q9HC29); test: Agonist activity at human Nod2 expressed in HEK293-blue cells assessed as increase in NF-kappaB transcriptional activity at 20 uM incubated for 18 hrs using quanti blue assay based SEAP reporter gene assay; type: functional, cell-based
Procedure, shortened: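 HEK-Blue Nod2 cells (HEK293 stably coexpressing human Nod2 and NF-κB-inducible SEAP) at 1 × 10^6 cells/mL, treated 18 h with 20 μM compound. Supernatant SEAP measured with QUANTI-Blue, 3 h at 37 °C, absorbance 640 nm. Duplicates in three independent experiments, compared with untreated cells.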

PBMC [3] = test: Immunomodulatory activity in human PBMCs assessed as increase in PMA/ionomycin-induced IL-12p70 release at 20 uM incubated for 18 hrs by multiplexed cytokine assay; type: functional, cell-based
Procedure, shortened: (§2)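 Ficoll-isolated human PBMC, 1 × 10^6 cells per well, treated with 20 μM compound (DMSO ≤0.1%) plus PMA 3.33 ng/mL and ionomycin 500 nM for 18 h at 37 °C, 5% CO2. Cell-free supernatant cytokines measured by CBA human inflammatory kit on a flow cytometer against recombinant standards. Reported as % of PMA/ionomycin-only release; duplicates, three experiments, three donors.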

[4] = molecular target: T2, Nucleotide-binding oligomerization domain-containing protein 1 (Homo sapiens) (UniProt Q9Y239); test: Agonist activity at human NOD1 expressed in Ramos blue cells assessed as stimulation of NF-kB/AP-1 activity at 20 uM incubated for 18 hrs using quanti blue assay based SEAP reporter gene assay; type: functional, cell-based; procedure, shortened: as §1
T2 sequence (whole entry): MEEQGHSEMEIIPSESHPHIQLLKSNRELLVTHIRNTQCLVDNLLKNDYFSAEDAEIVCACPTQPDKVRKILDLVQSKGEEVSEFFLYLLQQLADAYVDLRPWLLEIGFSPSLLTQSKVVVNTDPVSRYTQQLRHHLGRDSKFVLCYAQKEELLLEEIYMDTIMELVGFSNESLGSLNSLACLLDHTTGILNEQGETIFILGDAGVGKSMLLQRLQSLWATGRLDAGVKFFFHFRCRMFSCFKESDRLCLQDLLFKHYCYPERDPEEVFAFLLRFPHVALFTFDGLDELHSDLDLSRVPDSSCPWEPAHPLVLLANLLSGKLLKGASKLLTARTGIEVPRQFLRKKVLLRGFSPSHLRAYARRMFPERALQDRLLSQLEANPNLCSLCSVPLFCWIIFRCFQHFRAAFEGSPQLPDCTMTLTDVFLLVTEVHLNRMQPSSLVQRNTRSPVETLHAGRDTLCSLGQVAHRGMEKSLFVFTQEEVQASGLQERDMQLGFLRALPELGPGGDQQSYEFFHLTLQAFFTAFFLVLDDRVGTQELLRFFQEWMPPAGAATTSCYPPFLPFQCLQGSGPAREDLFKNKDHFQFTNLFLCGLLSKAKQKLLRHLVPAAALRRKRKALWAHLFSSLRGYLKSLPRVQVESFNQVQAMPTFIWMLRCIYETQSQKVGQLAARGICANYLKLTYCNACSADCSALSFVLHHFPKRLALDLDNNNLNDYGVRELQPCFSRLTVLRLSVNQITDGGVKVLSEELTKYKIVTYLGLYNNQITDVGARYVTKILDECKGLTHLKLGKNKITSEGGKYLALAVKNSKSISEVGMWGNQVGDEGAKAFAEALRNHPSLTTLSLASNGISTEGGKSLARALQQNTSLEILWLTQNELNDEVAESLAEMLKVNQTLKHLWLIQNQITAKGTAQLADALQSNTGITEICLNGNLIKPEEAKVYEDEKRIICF

[5] = molecular target: Toll-like receptor 3 (Homo sapiens) (UniProt O15455); test: Agonist activity at human TLR3 expressed in Ramos blue cells assessed as stimulation of NF-kB/AP-1 activity at 20 uM incubated for 18 hrs using quanti blue assay based SEAP reporter gene assay; type: functional, cell-based; procedure, shortened: as §1
PBMC [6] = test: Cytotoxicity against human PBMCs assessed as residual metabolic activity at 20 uM in presence of PMA and ionomycin after 18 hrs by MTS assay; type: ADME, cell-based
Procedure, shortened: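 Human PBMC (1 × 10^6 cells/mL, triplicate) given 20 μM compound together with PMA 3.33 ng/mL and ionomycin 500 nM for 18 h. MTS metabolic activity compared with the PMA/ionomycin-only control.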

PBMC [7] = test: Immunomodulatory activity in human PBMCs assessed as increase in PMA/ionomycin-induced IL6 release at 20 uM incubated for 18 hrs by multiplexed cytokine assay; type: functional, cell-based; procedure, shortened: as §2

Sequence of Toll-like receptor 3 (Homo sapiens) (O15455 whole entry): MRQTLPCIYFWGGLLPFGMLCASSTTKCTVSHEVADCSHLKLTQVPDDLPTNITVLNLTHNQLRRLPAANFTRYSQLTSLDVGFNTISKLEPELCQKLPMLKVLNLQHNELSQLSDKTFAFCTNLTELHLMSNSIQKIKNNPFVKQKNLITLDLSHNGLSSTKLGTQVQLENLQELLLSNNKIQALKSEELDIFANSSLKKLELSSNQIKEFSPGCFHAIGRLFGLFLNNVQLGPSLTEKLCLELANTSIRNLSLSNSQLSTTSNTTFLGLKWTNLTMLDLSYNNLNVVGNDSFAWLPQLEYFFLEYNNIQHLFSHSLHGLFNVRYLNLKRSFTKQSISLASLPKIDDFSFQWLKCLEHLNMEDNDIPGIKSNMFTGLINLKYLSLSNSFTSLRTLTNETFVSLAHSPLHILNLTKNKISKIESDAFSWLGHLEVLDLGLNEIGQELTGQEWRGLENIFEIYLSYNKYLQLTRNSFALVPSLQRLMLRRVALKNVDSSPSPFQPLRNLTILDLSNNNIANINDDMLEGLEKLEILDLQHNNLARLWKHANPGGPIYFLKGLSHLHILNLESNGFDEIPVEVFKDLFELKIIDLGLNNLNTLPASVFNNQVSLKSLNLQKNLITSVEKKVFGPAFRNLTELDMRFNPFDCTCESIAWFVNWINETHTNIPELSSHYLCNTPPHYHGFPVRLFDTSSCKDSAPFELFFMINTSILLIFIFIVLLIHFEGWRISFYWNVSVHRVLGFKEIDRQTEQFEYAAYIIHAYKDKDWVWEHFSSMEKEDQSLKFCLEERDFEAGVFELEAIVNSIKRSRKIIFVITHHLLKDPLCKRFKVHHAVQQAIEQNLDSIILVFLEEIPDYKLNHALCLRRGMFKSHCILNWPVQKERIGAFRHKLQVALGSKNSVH
Sequence of Nucleotide-binding oligomerization domain-containing protein 2 (Homo sapiens) (Q9HC29 whole entry, the tested form may be a part): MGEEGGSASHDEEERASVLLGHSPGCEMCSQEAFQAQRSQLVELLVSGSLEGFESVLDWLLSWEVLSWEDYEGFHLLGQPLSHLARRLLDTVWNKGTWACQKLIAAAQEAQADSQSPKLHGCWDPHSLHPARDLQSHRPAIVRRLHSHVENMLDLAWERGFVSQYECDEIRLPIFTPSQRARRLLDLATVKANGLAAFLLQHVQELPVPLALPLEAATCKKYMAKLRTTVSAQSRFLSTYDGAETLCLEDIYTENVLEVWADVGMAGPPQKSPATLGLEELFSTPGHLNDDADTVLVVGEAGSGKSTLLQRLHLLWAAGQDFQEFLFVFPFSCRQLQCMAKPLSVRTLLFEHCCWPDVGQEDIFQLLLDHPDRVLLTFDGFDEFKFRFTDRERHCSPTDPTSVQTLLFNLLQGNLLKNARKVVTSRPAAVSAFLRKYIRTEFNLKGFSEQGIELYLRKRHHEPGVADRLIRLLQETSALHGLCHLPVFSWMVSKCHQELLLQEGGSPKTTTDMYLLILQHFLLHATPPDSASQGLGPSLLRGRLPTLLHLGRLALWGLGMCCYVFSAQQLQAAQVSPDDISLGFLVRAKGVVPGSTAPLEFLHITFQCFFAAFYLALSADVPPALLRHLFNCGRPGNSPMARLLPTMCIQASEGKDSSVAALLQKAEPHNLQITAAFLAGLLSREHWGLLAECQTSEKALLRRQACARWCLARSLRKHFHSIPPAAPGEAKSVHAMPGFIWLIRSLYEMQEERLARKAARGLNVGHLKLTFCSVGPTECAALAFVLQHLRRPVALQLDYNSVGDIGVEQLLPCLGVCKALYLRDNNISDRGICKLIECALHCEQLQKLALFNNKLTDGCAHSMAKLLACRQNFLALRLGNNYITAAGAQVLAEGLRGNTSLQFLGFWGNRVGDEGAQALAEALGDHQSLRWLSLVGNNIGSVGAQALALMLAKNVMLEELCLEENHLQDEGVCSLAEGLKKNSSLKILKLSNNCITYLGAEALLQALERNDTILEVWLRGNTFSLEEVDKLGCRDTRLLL

For `CCCCOC(=O)[C@@H](CCC(N)=O)NC(=O)[C@H](C)NC(=O)[C@@H](C)O[C@H]1[C@H](O)[C@@H](CO)OC(O)[C@@H]1NC(C)=O` (stereo partly drawn) [MURABUTIDE], the Activity [1] was “inactive”, the Activity [2] was “Active” and the Activity (PBMC [3]) was “Active”. The Activity [4] was “inactive”, the Activity [5] was “inactive” and the Activity (PBMC [6]) was “Non-toxic”.

`CCOC(=O)CC[C@@H](NC(=O)[C@H](C)NC(=O)C1=C2c3ccccc3S(=O)(=O)N2CCC1)C(=O)OCC` was tested, and the Activity [1] was “inactive”, the Activity [2] was “Active” and the Activity (PBMC [3]) was “Active”. For the same compound, the Activity (PBMC [7]) was “Active”, the Activity [4] was “inactive” and the Activity [5] was “inactive”. For the same compound, the Activity (PBMC [6]) was “Non-toxic”.

With `CCOC(=O)CC[C@@H](NC(=O)[C@H](C)NC(=O)COCCN1C(=O)c2ccccc2S1(=O)=O)C(=O)OCC` the Activity [1] was “inactive”, the Activity (PBMC [3]) was “inactive” and the Activity (PBMC [7]) was “inactive”. For the same compound, the Activity [4] was “inactive”, the Activity [5] was “inactive” and the Activity (PBMC [6]) was “Non-toxic”.

`CCOC(=O)CC[C@@H](NC(=O)[C@H](C)NC(=O)CCCCN1C(=O)c2ccccc2S1(=O)=O)C(=O)OCC` was tested, and the Activity [1] was “inactive”, the Activity (PBMC [3]) was “inactive” and the Activity (PBMC [7]) was “inactive”. For the same compound, the Activity [4] was “inactive”, the Activity [5] was “inactive” and the Activity (PBMC [6]) was “Non-toxic”.

`CCOC(=O)CC[C@@H](NC(=O)[C@H](C)NC(=O)COCCN1C(=O)c2ccccc2S1(=O)=O)C(N)=O` was tested, and the Activity [1] was “inactive”, the Activity [2] was “inactive” and the Activity (PBMC [3]) was “inactive”. For the same compound, the Activity (PBMC [7]) was “inactive”, the Activity [4] was “inactive” and the Activity [5] was “inactive”. For the same compound, the Activity (PBMC [6]) was “Non-toxic”.

With `CCOC(=O)CC[C@@H](NC(=O)[C@H](C)NC(=O)CNC(=O)c1cc2ccccc2[nH]1)C(N)=O` the Activity [1] was “inactive”, the Activity [2] was “inactive” and the Activity (PBMC [3]) was “inactive”. The Activity (PBMC [7]) was “inactive”, the Activity [4] was “inactive” and the Activity [5] was “inactive”. The Activity (PBMC [6]) was “Non-toxic”.

`CCOC(=O)CC[C@@H](NC(=O)[C@H](C)NC(=O)CCCCN1C(=O)c2ccccc2S1(=O)=O)C(N)=O` was tested, and the Activity [1] was “inactive”, the Activity [2] was “inactive” and the Activity (PBMC [3]) was “inactive”. For the same compound, the Activity (PBMC [7]) was “inactive”, the Activity [4] was “inactive” and the Activity [5] was “inactive”. For the same compound, the Activity (PBMC [6]) was “Non-toxic”.

In the case of `CCOC(=O)CC[C@@H](NC(=O)[C@H](C)NC(=O)CNC(=O)c1cc2ccccc2[nH]1)C(=O)OCC`, the Activity [1] is reported as “inactive”, the Activity [2] is reported as “Active” and the Activity (PBMC [3]) is reported as “Active”. For the same compound, the Activity (PBMC [7]) was “Active”, the Activity [4] was “inactive” and the Activity [5] was “inactive”. The Activity (PBMC [6]) was “Non-toxic”.
